In ChEMBL document CHEMBL5233208, “Optimization of P2Y12 Antagonist Ethyl 6-(4-((Benzylsulfonyl)carbamoyl)piperidin-1-yl)-5-cyano-2-methylnicotinate (AZD1283) Led to the Discovery of an Oral Antiplatelet Agent with Improved Druglike Properties” (J Med Chem, 2019):
Active and inactive are the calls of the source. The calls are words filed in the database; no cut-off is given here.

Tests used:
[1] = species on record: Homo sapiens; assay: Antiplatelet activity in human platelet-rich plasma assessed as inhibition of ADP-induced platelet aggregation by aggregometry; assay type: functional
Procedure, shortened: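 Human PRP from healthy donors free of aspirin/NSAIDs for at least two weeks, drawn into ACD; PRP spun at 300 g for 10 min, PPP at 2000 g. Compound in 0.5% DMSO preincubated 2 min at 37 °C with stirring (900 rpm). Aggregation induced by 10 μM ADP (final) and followed optically for 5 min.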

[2] = test system: Rattus norvegicus; assay: Antithrombotic activity in anesthetized Wistar rat model of FeCL3-induced carotid artery thrombosis assessed as reduction in thrombus weight at 10 mg/kg, po administered as single dose measured at 1.5 hrs post dose; assay type: functional, organism-based
Procedure, shortened: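 Compounds in 0.5% CMC-Na given to Wistar rats as a single oral gavage dose (10 mL/kg). Rats anesthetized with 2% pentobarbital i.p. at 50 mg/kg and kept on a heating pad. At 1.5 h post-dose, filter paper soaked in 20% FeCl3 applied to the isolated left carotid artery for 10 min; thrombus weight recorded. Mean ± SEM, n = 10.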

[3] = Metabolic stability in rat liver microsomes assessed as half life at […] measured up to 60 mins in presence of NADPH regeneration system by LC-MS/MS analysis; assay type: ADME, Microsome
[4] = Metabolic stability in dog liver microsomes assessed as half life at […] measured up to 60 mins in presence of NADPH regeneration system by LC-MS/MS analysis; assay type: ADME, Canis lupus familiaris, Microsome
[5] = Metabolic stability in human liver microsomes assessed as half life at […] measured up to 60 mins in presence of NADPH regeneration system by LC-MS/MS analysis; assay type: ADME, Microsome
[6] = Cmax in Sprague-Dawley rat at 5 mg/kg,po measured up to 24 hrs by LC-MS/MS analysis; assay type: ADME, organism-based; set-up: time < 24 hrs, dose 5 mg/kg, route po; settings: in vivo
[7] = Half life in Sprague-Dawley rat at 5 mg/kg,po measured up to 24 hrs by LC-MS/MS analysis; assay type: ADME, organism-based; settings: in vivo
[8] = Tmax in Sprague-Dawley rat at 5 mg/kg,po measured up to 24 hrs by LC-MS/MS analysis; assay type: ADME, organism-based; settings: in vivo
[9] = AUC (0 to infinity) in Sprague-Dawley rat at 5 mg/kg,po measured up to 24 hrs by LC-MS/MS analysis; assay type: ADME, organism-based; set-up: time < 24 hrs, dose 5 mg/kg, route po; settings: in vivo
[10] = MRT in Sprague-Dawley rat at 5 mg/kg,po measured up to 24 hrs by LC-MS/MS analysis; assay type: ADME, organism-based; settings: in vivo
[11] = Metabolic stability in rat liver microsomes assessed as intrinsic clearance at 0.1 µM measured up to 60 mins in presence of NADPH regeneration system by LC-MS/MS analysis; settings: 1 h
[12] = Metabolic stability in dog liver microsomes assessed as intrinsic clearance at 0.1 µM measured up to 60 mins in presence of NADPH regeneration system by LC-MS/MS analysis; settings: 1 h
[13] = Metabolic stability in human liver microsomes assessed as intrinsic clearance at 0.1 µM measured up to 60 mins in presence of NADPH regeneration system by LC-MS/MS analysis; settings: 1 h

SMILES	IC50 [1] [µM]	other results
N#Cc1ccc(CS(=O)(=O)NC(=O)C2CCN(c3nc4c(cc3C#N)C(=O)OC4)CC2)cc1	8.9	
N#Cc1cc2c(nc1N1CCC(C(=O)NS(=O)(=O)Cc3cccc(F)c3)CC1)COC2=O	70.5	
CC1(C(=O)NS(=O)(=O)Cc2ccc(F)cc2)CCN(c2nc3c(cc2C#N)C(=O)OC3)CC1	35.4	
N#Cc1cc2c(nc1N1CCC(C(=O)NS(=O)(=O)Cc3ccc(Cl)cc3)CC1)COC2=O	4.42	
N#Cc1cc2c(nc1N1CCC(F)(C(=O)NS(=O)(=O)c3ccc(Cl)s3)CC1)COC2=O	37.1	
N#Cc1cc2c(nc1N1CCC(C(=O)NS(=O)(=O)Cc3ccc(F)cc3F)CC1)COC2=O	5.2	
N#Cc1cc2c(nc1N1CCC(C(=O)NS(=O)(=O)Cc3cc(Cl)cc(Cl)c3)CC1)COC2=O	30.5	
N#Cc1cc2c(nc1N1CCC(C(=O)NS(=O)(=O)Cc3ccccc3)CC1)COC2=O	2.35	Activity [2]: Active; half-life [3]: 2.42 h; half-life [4]: 1.93 h; half-life [5]: 1.35 h; Cmax [6]: 271 ng/mL; half-life [7]: 1.7 h; Tmax [8]: 0.25 h; AUC(0-inf) [9]: 384 ng·h/mL; MRT [10]: 1.91 h; intrinsic clearance [11]: 14.5 mL/min/g; intrinsic clearance [12]: 18.2 mL/min/g; intrinsic clearance [13]: 25.8 mL/min/g
N#Cc1cc2c(nc1N1CCC(C(=O)NS(=O)(=O)Cc3ccccc3)CC1)CCC(Cl)C2=O (stereo unspecified)	> 300	
N#Cc1cc2c(nc1N1CCC(F)(C(=O)NS(=O)(=O)Cc3ccc(Cl)cc3)CC1)COC2=O	37.2	
N#Cc1cc2c(nc1N1CCC(C(=O)NS(=O)(=O)C3(c4ccccc4)CC3)CC1)COC2=O	4.1	
CC1OC(=O)c2cc(C#N)c(N3CCC(C(=O)NS(=O)(=O)Cc4ccccc4)C3)nc21 (stereo unspecified)	> 300	
N#Cc1cc2c(nc1N1CC(C(=O)NS(=O)(=O)c3ccc(Cl)s3)C1)COC2=O	193	
N#Cc1cc2c(nc1N1CCC(C(=O)NS(=O)(=O)Cc3ccc(F)cc3)CC1)COC2=O	3.5	
CC(c1ccccc1)S(=O)(=O)NC(=O)C1(F)CCN(c2nc3c(cc2C#N)C(=O)OC3)CC1 (stereo unspecified)	9.95	
CC1(C(=O)NS(=O)(=O)Cc2ccc(Cl)cc2)CCN(c2nc3c(cc2C#N)C(=O)OC3)CC1	3.01	Cmax [6]: 877 ng/mL; half-life [7]: 1.9 h; Tmax [8]: 0.25 h; AUC(0-inf) [9]: 1350 ng·h/mL; MRT [10]: 2.58 h
N#Cc1cc2c(nc1N1CCC(C(=O)NS(=O)(=O)Cc3ccc(C(F)(F)F)cc3)CC1)COC2=O	15.9	
N#Cc1cc2c(nc1N1CCC(C(=O)NS(=O)(=O)Cc3ccccc3)CC1)CCC(F)C2=O (stereo unspecified)	255	
N#Cc1cc2c(nc1N1CCC(C(=O)NS(=O)(=O)Cc3ccccc3)CC1)CNC2=O	> 300	
